Compounds with a hit are over-represented: about 3.9% of the library has one in this group of screens.
HIF act – HIF pathway transcriptional activation; U2OS HRE-luciferase reporter, luminescence; normalized: DMSO 0%, desferrioxamine 100%; activation, % at 7.5 µM (by protocol); 300,000 tested, 0.32% active;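 active = mean activation of at least 10% of the iron chelator positive control signal, with at least half of replicates also reaching 10%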
SR-BI DiI-HDL act – enhances SR-BI lipid uptake from DiI-HDL; CHO ldlA[mSR-BI] cells, DiI-HDL uptake fluorescence, 3 h; 100 = double the neutral-control signal; activation, % at 12.5 µM; 320,000 tested, 0.096% active; AID 504775;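 active = mean replicate activation of at least 60% and every replicate at or above 60%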;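 note: 0% = median plate neutral-control signal and 100% = twice that signal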
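system = CHO ldlA[mSR-BI] cells, LDL receptor-null, SR-BI overexpressing | medium = Ham's F12 with 0.5% BSA, HEPES 25 mM, pH 7.4 | probe or stimulus = DiI-HDL 10 µg/mL | compound dosing = single-point compound dose | incubation = compound exposure 3 h, 37 °C | technique = DiI fluorescence, bottom read | read-out = cell-associated DiI fluorescence as measure of HDL uptake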
FXN GAA850 act – frataxin GAA850 promoter activation | HEK293 lucGAA850 FXN promoter luciferase reporter, 24 h; percent of 10 µM SAHA response | activation, % at 6 µM | 360,000 tested, 0.56% active;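 active = activation above the average of all compounds screened plus 3 SD, cutoff fixed separately per campaign, cut at about 7.5% in these data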;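 note: 0% = DMSO wells and 100% = 10 µM SAHA wells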
SR-BI HDL uptake – mouse SR-BI HDL lipid transfer inhibition; Q61009; ldlA[mSR-BI] CHO cells, DiI-HDL uptake fluorescence, 3 h; inhibition, % at 12.5 µM; 320,000 tested, 0.96% active; AID 488896;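 active = mean replicate inhibition of at least 70% and a set share of replicates each scoring 70 or more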;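 note: 0% = median of neutral control wells and 100% = median of positive control wells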
Target sequence (Q61009 whole entry, looked up): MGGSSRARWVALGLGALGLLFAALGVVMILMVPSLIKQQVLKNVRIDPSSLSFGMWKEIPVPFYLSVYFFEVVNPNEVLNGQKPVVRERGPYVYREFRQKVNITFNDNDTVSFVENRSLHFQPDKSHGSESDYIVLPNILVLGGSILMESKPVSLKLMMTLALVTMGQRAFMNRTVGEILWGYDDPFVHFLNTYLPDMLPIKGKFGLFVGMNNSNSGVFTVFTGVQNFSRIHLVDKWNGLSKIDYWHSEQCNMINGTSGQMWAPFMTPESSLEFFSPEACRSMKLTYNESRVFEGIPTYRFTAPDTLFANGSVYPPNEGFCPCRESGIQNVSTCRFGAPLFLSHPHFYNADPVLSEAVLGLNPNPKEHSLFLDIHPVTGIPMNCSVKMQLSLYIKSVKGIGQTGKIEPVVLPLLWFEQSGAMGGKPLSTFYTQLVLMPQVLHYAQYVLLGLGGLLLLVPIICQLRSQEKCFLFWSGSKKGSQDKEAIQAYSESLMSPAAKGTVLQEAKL
ABCB6 inh MLPCN – blocks the human ABCB6 transporter; Q9NP58; K562-ABCB6 porphyrin accumulation, flow cytometry, 1 h; active compounds read low; fluorescence ratio to DMSO, % at 10 µM; 360,000 tested, 0.19% active;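 active = fluorescence ratio to DMSO below 75%, the collection mean minus 3 SD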;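 note: signal is porphyrin accumulated inside mitochondria; 100% equals median channel fluorescence of DMSO control wells; lower ratio means ABCB6 inhibition with less porphyrin fluorescence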
AHR activator – activators of human aryl hydrocarbon receptor | 320,000 tested, 2.5% active | AID 2796 | activation, % at 5 µM | AHR-responsive luciferase reporter cells, luminescence | P35869; in the data active = activation above about 47%;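 note: 0% = vehicle wells and 100% = reference agonist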
An asterisk follows results filed as active; i = inactive; . = not tested or not shown.

SMILES	HIF act	SR-BI DiI-HDL act	FXN GAA850 act	SR-BI HDL uptake	ABCB6 inh MLPCN	AHR activator
COc1ccc(-n2c(SCC(=O)N3CCCC(C)C3)nnc2-c2cccnc2)cc1 (configuration not stated)	0	4	2	-4	93	0
Cc1ccc(C)c(OCCC(=O)OCC(=O)N2CCN(S(=O)(=O)c3ccc(Cl)cc3)CC2)c1	-1	33	3	-33	100	-1
COc1ccc(Oc2ccccc2/C=C/C(=O)O)cc1	-1	536*	-1	i	101	2
CC(=O)n1cc([C@H]2C=C(C(N)=O)O[C@@H](OCc3ccc(CO)cc3)C2)c2ccccc21	0	7	0	-7	96	73*
Cn1c(CNc2nc3ccccc3n2C)nc2ccccc21	4	15	0	-15	101	49*
CCCCC(=O)NC(c1ccc(Cl)cc1)c1ccc2cccnc2c1O (configuration not stated)	86*	-7	-9	7	96	3
O=C(Cc1ccc(F)cc1)N1CCN=C1SCc1ccc([N+](=O)[O-])cc1	0	-17	1	17	96	1
O=C(C/C=N\OCc1ccc([N+](=O)[O-])cc1)Nc1ccc(Cl)cc1	-1	10	2	-10	99	2
CN(C(=O)COC(=O)c1ccc(S(=O)(=O)N2CCOCC2)cc1)c1ccccc1	.	70*	2	-70	103	-1
CN(CC(=O)Nc1cccc(F)c1)C(=O)CCN1C(=O)C2CC=CCC2C1=O (configuration not stated)	.	15	0	-15	97	1
CC1CCCCN1S(=O)(=O)c1ccc2c(c1)CCN2C(=O)CCC(=O)O (configuration not stated)	0	3	2	-3	89	-1
CCOC(=O)C1CCN(C(=O)Nc2ccc(Cl)cc2Cl)CC1	0	-80	2	80*	103	-3
COC(=O)N1CC(c2ccccc2)CC1=O (configuration not stated)	0	23	-3	-23	94	-2
CCOC(=O)c1c(NC(=O)Cn2nnc3ccccc32)sc2c1CCC(C)C2 (configuration not stated)	0	-35	-1	35	89	63*
CC1Cc2cc(S(=O)(=O)NCCc3ccccc3)ccc2N1C(=O)C1CC1 (configuration not stated)	0	8	1	-8	97	6
CCCCc1nc(C(N)=O)c2[nH]c(=O)n(-c3ccccc3F)c2n1	0	0	3	0	97	3
Cc1ccc(-c2nc(SCC(=O)NCC3CCCO3)c(-c3ccccc3)[nH]2)cc1 (configuration not stated)	0	-58	-3	58	102	70*
O=[N+]([O-])c1cccc(C=NNc2ccccc2)c1	.	-5	5	5	97	.
CCC1CCc2sc(C(=O)NNC(=O)c3ccncc3)cc2C1 (configuration not stated)	0	1	1	-1	86	1
O=c1c2ccccc2nc(/C=C/c2ccc(O)cc2)n1CCc1ccccc1	0	-43	-3	43	99	72*
O=[N+]([O-])c1ccc(O)c(C=NNc2ccc(S(=O)(=O)O)cc2)c1	.	13	-1	-13	99	.
CCOc1ccc(NC(=O)CSc2nnc(Cn3cnc4ccccc43)n2C)cc1	20*	11	-3	-11	94	4
COC(=O)c1ccccc1NC(=O)CN1CCC(n2nnc3cc(C(F)(F)F)ccc32)CC1	0	2	2	-2	94	7
CC(C)C(c1nnnn1Cc1ccccc1)N(CCCO)Cc1cc2cc3c(cc2[nH]c1=O)OCO3 (configuration not stated)	0	11	3	-11	120	64*
COc1ccc(C2COC(=O)C2=N)c(NC(=O)c2ccc(Cl)cc2)c1 (configuration not stated)	-15	21	0	-21	96	76*
O=C(NCCCn1ccnc1)c1cccc(S(=O)(=O)Nc2ccc(F)cc2)c1	.	6	2	-6	100	.
Cc1oc2c(cc(NS(=O)(=O)c3ccc4c5c(cccc35)C(=O)N4)c3ccccc32)c1C(=O)OC(C)C	0	7	4	-7	107	74*
O=[N+]([O-])c1ccc(N/N=C/c2sc(N3CCOCC3)nc2-c2ccccc2)c(S(=O)(=O)Nc2ccc(Cl)cc2)c1	0	-118	0	118*	i	.
Cc1cc(C)nc(N2CCCC(C(=O)Nc3ccc4c(c3)OCO4)C2)n1 (configuration not stated)	0	3	0	-3	93	49*
Cc1ccc(OCCn2ccnc2)c(C)c1	0	6	1	-6	101	32

Bioassay records (PubChem BioAssay)
